The nature of data set [1]: Cytotoxicity against human MDA-MB-175 cells expressing Src, Ret and low HER-2 after 72 hrs by SRB assay. It is filed as functional, cell-based. The essentials:
(§1)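 Culture conditions: MDA-MB-361 and MDA-MB-453 grown in L-15 without CO2. NCI-N87, NCI-H1781 and NCI-H1975 grown in RPMI with 1 mM sodium pyruvate under 5% CO2. JIMT-1 grown in DMEM (4.5 g/L glucose) under 5% CO2. MDA-MB-175 grown in L-15 without CO2. All media contained 10% FBS and 1% penicillin-streptomycin, 37 °C. Growth inhibition/GI50 read-out was run per a cited earlier protocol.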
(In general: The SRB assay estimates cell density from bound dye.)

The test system of another data set is MDA-MB-361. As to the kind of experiment: Cytotoxicity against ER activated human MDA-MB-361 cells expressing Her-2, Src and PIK3CA mutant after 72 hrs by SRB assay. It is filed as functional, cell-based. Particulars: MDA-MB-361, 72 h. The essentials:
as §1

The next data set concerns MDA-MB-453. As to the kind of experiment: Cytotoxicity against PTEN-deficient human MDA-MB-453 cells expressing HER-2, and PIK3CA mutant after 72 hrs by SRB assay. It is filed as functional, cell-based. The note with it: MDA-MB-453, 72 h. The essentials: as §1
Data set [2] in a line: Cytotoxicity against human JIMT1 cells expressing low HER-2 after 72 hrs by SRB assay. Type of data set: functional, cell-based. Particulars: JIMT-1, 72 h. The essentials: as §1
Another data set deals with NCI-N87. As to the kind of experiment: Cytotoxicity against human NCI-N87 cells expressing HER-2 after 72 hrs by SRB assay. It is filed as functional, cell-based. The note with it: NCI-N87, 72 h. In short, it runs like this:
as §1

Data set [3] is described as follows: Cytotoxicity against human NCI-H1781 cells expressing HER-2 G776insV_G/C after 72 hrs by SRB assay. It is filed as functional, cell-based. The note with it: NCI-H1781, 72 h. The essentials:
as §1

In a further data set the test system is NCI-H1975. As to the kind of experiment: Cytotoxicity against human NCI-H1975 cells expressing EGFR L858R/T790M mutant after 72 hrs by SRB assay. Type of data set: functional, cell-based. The note with it: NCI-H1975, 72 h. In short, it runs like this:
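NCI-N87, NCI-H1781 and NCI-H1975 grown in RPMI with 1 mM sodium pyruvate under 5% CO2. JIMT-1 grown in DMEM (4.5 g/L glucose) under 5% CO2. All media contained 10% FBS and 1% penicillin-streptomycin, 37 °C. Growth inhibition/GI50 read-out was run per a cited earlier protocol.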

Data set [4] is described as follows: Half life in human liver microsomes at 5 uM. The note with it: liver microsomes.
Data set [5] in a line: Half life in rat liver microsomes at 5 uM. Particulars: liver microsomes. For orientation: Liver microsomes are vesicles of endoplasmic reticulum, rich in cytochrome P450 enzymes.
The nature of data set [6]: Half life in dog liver microsomes at 5 uM. The note with it: liver microsomes.
The next data set concerns SK-BR-3. Briefly: Cytotoxicity against human SKBR3 cells overexpressing HER-2 gene after 72 hrs by SRB assay. The note with it: SK-BR-3, 72 h. Type of data set: functional, cell-based. The essentials: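 A431 and SK-Br3 cells grown in DMEM (4.5 g/L glucose, 1.5 g/L sodium bicarbonate) with 10% FBS at 37 °C, humidified 5% CO2. Proliferation/growth inhibition IC50 values are means of three independent experiments, each run in duplicate.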

A short description of data set [7]: Half life in mouse liver microsomes at 5 uM. Particulars: liver microsomes.
Data set [8] has as its target Receptor tyrosine-protein kinase erbB-2 (Homo sapiens, UniProt P04626). Briefly: Inhibition of HER2 preincubated for 10 mins followed by incubation for 30 mins by fluorescence polarization assay.
Data set [9] addresses Receptor tyrosine-protein kinase erbB-4 (Homo sapiens, UniProt Q15303). As to the kind of experiment: Inhibition of HER4 preincubated for 10 mins followed by incubation for 30 mins by fluorescence polarization assay. A general note: In fluorescence polarisation assays a small probe gives low polarisation when free and higher when bound to something large.
Data set [10] addresses Tyrosine-protein kinase ABL1 (Homo sapiens, UniProt P00519). As to the kind of experiment: Inhibition of Abl.
Data set [11] concerns the target 5'-AMP-activated protein kinase catalytic subunit alpha-1 (Homo sapiens, UniProt Q13131). Briefly: Inhibition of AMPKalpha1.
Another data set deals with Aurora kinase A (Homo sapiens, UniProt O14965). Briefly: Inhibition of Aurora A.
Data set [12] concerns the target Cyclin-dependent kinase 1/cyclin B1 (Homo sapiens, UniProt P06493). As to the kind of experiment: Inhibition of CDK1/cyclin B. It is filed as protein-complex assay.
In data set [13] the target is Mast/stem cell growth factor receptor Kit (Homo sapiens, UniProt P10721). As to the kind of experiment: Inhibition of cKIT.
In the next data set the target is Focal adhesion kinase 1 (Homo sapiens, UniProt Q05397). Briefly: Inhibition of FAK.
The target in data set [14] is Fibroblast growth factor receptor 1 (Homo sapiens, UniProt P11362). Briefly: Inhibition of FGFR1.
The target in data set [15] is Vascular endothelial growth factor receptor 1 (Homo sapiens, UniProt P17948). Briefly: Inhibition of Flt1.
Data set [16] has as its target Receptor-type tyrosine-protein kinase FLT3 (Homo sapiens, UniProt P36888). Briefly: Inhibition of Flt3.
Data set [17] deals with Insulin-like growth factor 1 receptor (Homo sapiens, UniProt P08069). Briefly: Inhibition of IGF-1R.
In a further data set the target is Insulin receptor (Homo sapiens, UniProt P06213). As to the kind of experiment: Inhibition of IR.
Data set [18] addresses Tyrosine-protein kinase JAK2 (Homo sapiens, UniProt O60674). As to the kind of experiment: Inhibition of JAK2.
Data set [19] addresses Serine/threonine-protein kinase STK11 (Homo sapiens, UniProt Q15831). Briefly: Inhibition of LKB1.
Data set [20] has as its target Dual specificity mitogen-activated protein kinase kinase 1 (Homo sapiens, UniProt Q02750). Briefly: Inhibition of MEK1.
In data set [21] the target is Hepatocyte growth factor receptor (Homo sapiens, UniProt P08581). As to the kind of experiment: Inhibition of MET.
Hepatocyte growth factor receptor, sequence (P08581 whole entry): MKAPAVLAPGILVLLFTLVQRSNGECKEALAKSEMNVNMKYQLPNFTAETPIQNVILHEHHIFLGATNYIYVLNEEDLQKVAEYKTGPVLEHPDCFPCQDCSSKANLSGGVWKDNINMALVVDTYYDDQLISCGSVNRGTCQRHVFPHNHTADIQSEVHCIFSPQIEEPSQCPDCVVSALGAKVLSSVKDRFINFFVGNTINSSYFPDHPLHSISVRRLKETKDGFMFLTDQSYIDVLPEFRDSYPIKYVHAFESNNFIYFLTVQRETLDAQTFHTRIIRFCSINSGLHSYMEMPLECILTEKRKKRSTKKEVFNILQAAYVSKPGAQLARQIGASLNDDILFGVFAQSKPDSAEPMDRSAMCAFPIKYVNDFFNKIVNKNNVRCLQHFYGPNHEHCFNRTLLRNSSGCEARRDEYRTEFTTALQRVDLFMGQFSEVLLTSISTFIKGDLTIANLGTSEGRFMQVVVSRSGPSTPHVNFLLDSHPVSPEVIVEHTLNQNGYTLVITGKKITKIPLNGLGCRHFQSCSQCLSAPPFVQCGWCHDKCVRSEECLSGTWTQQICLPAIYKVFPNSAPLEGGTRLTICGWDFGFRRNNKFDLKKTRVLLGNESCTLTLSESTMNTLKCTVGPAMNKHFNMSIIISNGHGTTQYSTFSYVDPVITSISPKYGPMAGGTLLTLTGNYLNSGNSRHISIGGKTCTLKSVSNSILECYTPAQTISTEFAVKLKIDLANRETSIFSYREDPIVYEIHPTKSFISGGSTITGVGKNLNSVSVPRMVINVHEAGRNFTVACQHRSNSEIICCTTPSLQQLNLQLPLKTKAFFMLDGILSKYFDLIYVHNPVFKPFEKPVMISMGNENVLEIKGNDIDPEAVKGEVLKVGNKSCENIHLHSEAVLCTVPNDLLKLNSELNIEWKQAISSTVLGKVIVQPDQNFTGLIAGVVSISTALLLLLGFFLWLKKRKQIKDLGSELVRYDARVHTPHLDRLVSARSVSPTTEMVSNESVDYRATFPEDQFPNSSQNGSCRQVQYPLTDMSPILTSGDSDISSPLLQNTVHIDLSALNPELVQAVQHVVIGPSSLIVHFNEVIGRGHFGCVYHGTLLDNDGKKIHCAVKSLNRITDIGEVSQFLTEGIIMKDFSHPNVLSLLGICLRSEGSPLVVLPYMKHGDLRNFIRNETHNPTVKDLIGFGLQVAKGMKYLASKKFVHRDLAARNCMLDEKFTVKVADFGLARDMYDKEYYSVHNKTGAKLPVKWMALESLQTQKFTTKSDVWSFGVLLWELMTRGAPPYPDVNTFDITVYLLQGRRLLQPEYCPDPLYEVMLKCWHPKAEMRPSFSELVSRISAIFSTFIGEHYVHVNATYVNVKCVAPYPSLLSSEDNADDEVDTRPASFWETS
The target of data set [22] is Platelet-derived growth factor receptor alpha (Homo sapiens, UniProt P16234). Briefly: Inhibition of PDGFRalpha.
Data set [23] addresses Platelet-derived growth factor receptor beta (Homo sapiens, UniProt P09619). As to the kind of experiment: Inhibition of PDGFRbeta.
The target of data set [24] is Tyrosine-protein kinase SYK (Homo sapiens, UniProt P43405). As to the kind of experiment: Inhibition of Syk.
Data set [25] has as its target Serine/threonine-protein kinase pim-1 (Homo sapiens, UniProt P11309). Briefly: Inhibition of PIM1.

pIC50: −log10 of the molar value.

Receptor-type tyrosine-protein kinase FLT3, sequence (P36888 whole entry): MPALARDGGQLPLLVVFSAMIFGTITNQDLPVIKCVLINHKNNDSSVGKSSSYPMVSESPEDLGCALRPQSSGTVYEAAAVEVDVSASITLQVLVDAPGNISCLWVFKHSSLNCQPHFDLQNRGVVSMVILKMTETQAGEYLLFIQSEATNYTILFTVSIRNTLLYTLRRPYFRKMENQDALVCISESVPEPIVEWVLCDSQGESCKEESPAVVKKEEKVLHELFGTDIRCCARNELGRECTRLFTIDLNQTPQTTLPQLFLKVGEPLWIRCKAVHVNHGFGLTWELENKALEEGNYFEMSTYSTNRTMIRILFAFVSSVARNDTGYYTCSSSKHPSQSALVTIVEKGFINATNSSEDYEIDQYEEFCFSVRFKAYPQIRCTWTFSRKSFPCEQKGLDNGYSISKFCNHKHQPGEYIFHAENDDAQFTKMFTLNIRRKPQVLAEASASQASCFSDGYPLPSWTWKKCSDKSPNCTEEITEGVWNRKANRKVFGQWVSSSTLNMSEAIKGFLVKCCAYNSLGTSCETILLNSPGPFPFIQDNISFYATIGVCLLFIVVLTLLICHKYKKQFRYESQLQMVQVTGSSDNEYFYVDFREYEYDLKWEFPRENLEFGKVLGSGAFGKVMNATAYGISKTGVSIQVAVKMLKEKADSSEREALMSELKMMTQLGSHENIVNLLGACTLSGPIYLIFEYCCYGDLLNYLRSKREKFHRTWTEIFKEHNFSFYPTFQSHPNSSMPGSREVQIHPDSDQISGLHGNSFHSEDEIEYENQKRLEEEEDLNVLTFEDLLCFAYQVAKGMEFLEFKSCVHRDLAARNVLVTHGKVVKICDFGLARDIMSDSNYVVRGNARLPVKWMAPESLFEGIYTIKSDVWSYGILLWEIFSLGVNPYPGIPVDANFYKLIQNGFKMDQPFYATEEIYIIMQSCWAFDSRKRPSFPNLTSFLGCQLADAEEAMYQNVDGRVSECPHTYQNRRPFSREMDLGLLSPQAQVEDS
Cyclin-dependent kinase 1/cyclin B1, sequence (P06493 whole entry): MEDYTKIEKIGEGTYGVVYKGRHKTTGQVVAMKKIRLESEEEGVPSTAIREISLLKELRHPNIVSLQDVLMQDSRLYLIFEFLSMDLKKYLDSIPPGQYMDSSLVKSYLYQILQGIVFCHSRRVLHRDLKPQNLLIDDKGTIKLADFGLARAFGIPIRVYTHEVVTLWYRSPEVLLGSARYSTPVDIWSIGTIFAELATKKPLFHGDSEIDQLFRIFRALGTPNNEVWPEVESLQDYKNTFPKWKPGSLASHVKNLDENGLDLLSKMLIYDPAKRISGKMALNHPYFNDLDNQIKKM
Cyclin-dependent kinase 1/cyclin B1, sequence (P14635 whole entry, further chain): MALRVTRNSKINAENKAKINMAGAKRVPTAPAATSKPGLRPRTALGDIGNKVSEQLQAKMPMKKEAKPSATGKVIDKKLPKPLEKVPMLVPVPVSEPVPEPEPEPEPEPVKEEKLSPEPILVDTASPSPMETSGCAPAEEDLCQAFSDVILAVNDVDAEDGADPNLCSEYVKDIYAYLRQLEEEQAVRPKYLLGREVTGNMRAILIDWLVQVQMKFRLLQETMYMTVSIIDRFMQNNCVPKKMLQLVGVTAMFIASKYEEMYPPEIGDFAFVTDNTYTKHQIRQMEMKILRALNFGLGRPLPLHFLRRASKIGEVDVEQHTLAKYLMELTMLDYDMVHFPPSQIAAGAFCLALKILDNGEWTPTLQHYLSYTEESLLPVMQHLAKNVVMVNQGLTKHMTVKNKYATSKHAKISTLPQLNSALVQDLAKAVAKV
Serine/threonine-protein kinase STK11, sequence (Q15831 whole entry): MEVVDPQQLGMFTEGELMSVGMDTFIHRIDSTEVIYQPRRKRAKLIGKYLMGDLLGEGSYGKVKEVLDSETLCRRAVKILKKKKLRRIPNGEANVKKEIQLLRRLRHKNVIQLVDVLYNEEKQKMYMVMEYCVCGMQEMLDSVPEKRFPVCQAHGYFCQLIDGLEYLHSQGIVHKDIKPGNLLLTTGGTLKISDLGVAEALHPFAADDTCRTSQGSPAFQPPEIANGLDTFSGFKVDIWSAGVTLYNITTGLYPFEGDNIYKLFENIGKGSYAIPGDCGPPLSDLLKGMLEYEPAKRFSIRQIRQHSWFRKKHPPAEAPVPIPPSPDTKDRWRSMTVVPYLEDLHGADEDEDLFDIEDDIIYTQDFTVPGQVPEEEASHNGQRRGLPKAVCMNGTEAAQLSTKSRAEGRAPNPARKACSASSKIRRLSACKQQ
Serine/threonine-protein kinase pim-1, sequence (P11309 whole entry): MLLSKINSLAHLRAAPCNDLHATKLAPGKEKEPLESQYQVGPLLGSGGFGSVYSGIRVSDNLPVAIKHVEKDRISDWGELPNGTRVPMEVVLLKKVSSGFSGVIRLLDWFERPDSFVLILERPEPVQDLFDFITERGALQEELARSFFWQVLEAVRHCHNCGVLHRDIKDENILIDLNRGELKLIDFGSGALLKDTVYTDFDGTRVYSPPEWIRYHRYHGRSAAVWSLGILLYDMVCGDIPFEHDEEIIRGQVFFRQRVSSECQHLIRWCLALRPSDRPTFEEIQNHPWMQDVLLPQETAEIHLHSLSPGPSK
Tyrosine-protein kinase ABL1, sequence (P00519 whole entry): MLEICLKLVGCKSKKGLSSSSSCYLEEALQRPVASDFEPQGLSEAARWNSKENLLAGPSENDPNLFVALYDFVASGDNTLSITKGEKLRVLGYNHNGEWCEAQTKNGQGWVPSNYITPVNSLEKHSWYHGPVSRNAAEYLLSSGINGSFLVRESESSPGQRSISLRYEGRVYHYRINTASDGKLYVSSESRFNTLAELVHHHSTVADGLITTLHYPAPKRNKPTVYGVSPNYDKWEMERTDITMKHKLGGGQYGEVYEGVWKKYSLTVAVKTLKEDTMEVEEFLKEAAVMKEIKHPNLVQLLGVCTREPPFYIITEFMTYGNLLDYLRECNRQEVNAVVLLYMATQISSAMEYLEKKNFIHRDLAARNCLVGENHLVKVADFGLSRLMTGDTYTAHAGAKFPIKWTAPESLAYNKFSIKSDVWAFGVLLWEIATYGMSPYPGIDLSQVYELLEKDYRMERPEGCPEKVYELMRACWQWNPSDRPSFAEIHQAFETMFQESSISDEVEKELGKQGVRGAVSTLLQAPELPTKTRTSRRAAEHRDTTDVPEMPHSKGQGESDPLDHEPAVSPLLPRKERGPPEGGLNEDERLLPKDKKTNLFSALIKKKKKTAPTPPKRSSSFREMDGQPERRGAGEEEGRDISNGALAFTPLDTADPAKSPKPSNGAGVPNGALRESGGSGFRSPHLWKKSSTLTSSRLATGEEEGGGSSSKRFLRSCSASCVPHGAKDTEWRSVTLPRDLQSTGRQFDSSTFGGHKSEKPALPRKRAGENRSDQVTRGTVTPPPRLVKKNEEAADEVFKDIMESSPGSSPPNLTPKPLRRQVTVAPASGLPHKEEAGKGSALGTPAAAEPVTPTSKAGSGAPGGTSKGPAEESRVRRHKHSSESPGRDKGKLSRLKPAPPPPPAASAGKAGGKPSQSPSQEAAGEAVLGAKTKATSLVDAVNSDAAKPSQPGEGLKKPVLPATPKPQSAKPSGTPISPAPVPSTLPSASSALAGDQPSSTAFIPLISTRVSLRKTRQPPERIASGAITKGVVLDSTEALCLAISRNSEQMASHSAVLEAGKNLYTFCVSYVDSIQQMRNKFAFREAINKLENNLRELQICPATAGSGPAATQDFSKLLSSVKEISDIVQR

`CS(=O)(=O)CCNCc1ccc(-c2ccc3ncnc(Nc4ccc(OCc5cccc(F)c5)c(Cl)c4)c3c2)o1` [LAPATINIB]: the pIC50 (in general, the negative decadic logarithm of the IC50, by convention in mol/L) in data set [1] was 7.35; with MDA-MB-361 it was 5.99; in the data set on MDA-MB-453 it was 6.26; in data set [2], less than 5.00; with NCI-N87 it was 7.44; in data set [3] it was 5.52. Besides, the pIC50 with NCI-H1975 was less than 6.00.
As to `C=CC(=O)NCc1coc(-c2c(N)ncnc2Nc2ccc(OCc3ccccn3)c(Cl)c2)n1`, the half-life (in general, how long it takes for the measured level to halve) at 5 µM was determined as 25 min in [4], 23 min in data set [5], 46 min in data set [6] and 17 min in data set [7]. Moreover, the negative logarithm of the IC50 (pIC50) with SK-BR-3 was 9.15; in data set [8], 7.65; in data set [9] it was 8.40; in data set [10], less than 5.52; in data set [11] it was less than 5.52; on Aurora kinase A, less than 5.52. The pIC50 (in data set [12]; in [13]; against Focal adhesion kinase 1; in data set [14]; in [15]; in [16]) was less than 5.52 in each case. Further, the pIC50 (in data set [17]; at Insulin receptor; in data set [18]; in [19]; in data set [20]; in data set [21]) was less than 5.52 in each case. In addition, the pIC50 was less than 5.52 in [22]; less than 5.52 in data set [23]; less than 5.52 in data set [24]; less than 5.52 in [25]; 8.80 in data set [1]; 6.25 in the data set with MDA-MB-361. Besides, the pIC50 is 8.30 in the data set with MDA-MB-453, 5.73 in [2] and 7.66 in data set [3].

Values taken from ChEMBL document CHEMBL2034880, “Synthesis and biological evaluation of pyrimidine-based dual inhibitors of human epidermal growth factor receptor 1 (HER-1) and HER-2 tyrosine kinases” (J Med Chem, 2012).
